According to PubChem BioAssay AID1885 (Broad Institute, 2009):
The whole screen tested about 300,000 compounds, of which about 4,400 (1.5%) were called active.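 How the source made its calls: active means mean inhibition across valid replicates above about 55% (limit read from the data); inconclusive means mean below that limit but half or more replicates reach it; inactive means mean below it, under half of replicates reach it.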 For the sample, actives were picked, then their nearest neighbours and some compounds at random.

Experiment: inhibitors of intracellular T. cruzi growth, primary screen, luminescence, NIH3T3 host cells (AID 1885);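 further: signal also drops with host cell toxicity which is not excluded here; 0% = plate median of DMSO wells and 100% = zero luminescence signal; higher percent means less beta-gal luminescence so fewer parasites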
Conditions: T. cruzi beta-gal in NIH3T3, luminescence, 90 h; hits give high values; concentration not given here
In short: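 compound dosing = single 50 nL compound addition per well in DMSO | material = NIH/3T3 host cells with β-galactosidase reporter T. cruzi | input = 5,000 host fibroblasts per well | timing = ≥90 h infection period, 3 h prior cell attachment | read-out basis = percent inhibition of parasite-derived β-gal signal | detection = GalScreen β-gal luminescence, detergent lysis, 60 min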
With `COc1ccc(C(=NN)c2ccc(OC)cc2)cc1` the inhibition was -17.9% (inactive). For `COc1ccc(NC(=S)NCC2CCN(c3ccc(OC)cc3)C2)cc1` (stereo not drawn), the inhibition was 6.37% (inactive). For `Cc1ccc(N(CCC(=O)O)S(=O)(=O)c2cccc(C(F)(F)F)c2)cc1`, the inhibition was -18.4% (inactive). With `O=S(=O)(c1ccccc1)N1CCC(c2ccccc2)CC1` the inhibition was 0.981% (inactive). With `CCOC(=O)c1cnc(-n2nc(C)cc2C)nc1NNc1cc(C)nc(-c2ccccc2)n1` the inhibition was 54.9% (active). For `CC(=O)N1CCN(CC(C)(C)NS(=O)(=O)c2ccc(C)cc2)CC1`, the inhibition was 11.8% (inactive). In the case of `CCn1c(=O)c([N+](=O)[O-])c(NCc2ccc3c(c2)OCO3)c2ccccc21`, the inhibition is reported as 24.6% (inactive). For `O=C(NNS(=O)(=O)c1ccc(F)cc1)C1CCCCC1`, the inhibition was -13.6% (inactive). For `CC(C)c1cc(C(N)=O)c(NC(=O)c2cccc(COc3ccc(Br)cc3)c2)s1`, the inhibition was 60.2% (active). In the case of `O=C(CNC(=O)c1cccnc1)N/N=C/c1cccnc1`, the inhibition is reported as -1.7% (inactive). With `COCCCn1c(SCC(=O)Nc2oc(C)c3c(C)n[nH]c(=O)c23)nc2sc3c(c2c1=O)CCC3` the inhibition was 2.14% (inactive). In the case of `CSCCC(NC(=O)COc1ccccc1)C(=O)OCCOc1ccc(F)cc1` (stereo not drawn), the inhibition is reported as -11.5% (inactive). For `COc1ccc(C(=O)NCC2CCCN2S(=O)(=O)c2cccs2)cc1OC` (stereo not drawn), the inhibition was -3.88% (inactive). For `O=C(COC(=O)/C=C/c1ccc(OC(F)F)cc1)NC1CCCCC1`, the inhibition was -1.87% (inactive). For `c1ccc(Nc2nc(-c3ccncc3)cs2)nc1`, the inhibition was 64% (active). For `CC(Nc1nc(N2CCN(CCO)CC2)nc2ccccc12)c1ccccc1` (stereo not drawn), the inhibition was -7.35% (inactive). In the case of `O=C(Nc1ccccc1N1CCCC1)c1ccc(F)c(S(=O)(=O)N2CCOCC2)c1`, the inhibition is reported as -5.53% (inactive). With `Cc1ccc(Nc2nc(CSc3nnc(-c4ccncc4)n3-c3ccccc3C)cs2)cc1` the inhibition was 57.4% (active). In the case of `CCc1noc(C)c1C(=O)Nc1nc(-c2ccccc2)cs1`, the inhibition is reported as 6.55% (inactive). For `O=C(Nc1cc(Cl)ccc1N1CCOCC1)c1ccc(N2CCCC2=O)cc1`, the inhibition was -1.5% (inactive). For `COC(=O)C1=C(C)Nc2ncnn2C1c1cccnc1` (stereo not drawn), the inhibition was 17.7% (inactive). In the case of `Cc1cc(C)nc(N/N=C/c2ccc([N+](=O)[O-])o2)n1`, the inhibition is reported as 26.9% (inactive). With `COc1cccc(NC(=S)N(Cc2ccc(C)cc2)Cc2ccccn2)c1` the inhibition was 78.1% (active). With `COc1ccc(CN2CC[C@H]3C=CC[C@@H](C(=O)N4CCOCC4)[C@H]3C2=O)cc1OC` the inhibition was 0.915% (inactive). In the case of `CSc1n[nH]c(=S)n1N`, the inhibition is reported as -10.3% (inactive). For `COc1ccc(NC(=S)NCCN2CCC(C)CC2)cc1`, the inhibition was -11.2% (inactive). With `c1ccc(COc2ccccc2CNCc2cccnc2)cc1` the inhibition was 69.7% (active). With `CC(NC(=O)CSc1nc2c(cc1C#N)CN(C)CC2)c1ccccc1` (stereo not drawn) the inhibition was 1.88% (inactive). For `Cc1cccc(CN2CCC(CNC(=O)Nc3ccc(F)c(Cl)c3)CC2)c1`, the inhibition was 46.2% (inactive). With `O=C(Nc1cc2c3c(c1)C1CCCC1CN3CC1CCCC21)c1ccc([N+](=O)[O-])cc1` (stereo not drawn) the inhibition was 82.1% (active). In the case of `Cc1nc(N2CCC(C)CC2)c2c(C)c(C(=O)Nc3cc(F)ccc3C)sc2n1`, the inhibition is reported as 49.5% (inactive). For `Cc1ccc(NC(=O)/C(=C/c2ccc([N+](=O)[O-])cc2)NC(=O)c2ccccc2)cc1`, the inhibition was 1.7% (inactive). For `CC1(C)CC(=O)c2c(n(S(=O)(=O)c3ccccc3)c3ccc(NS(=O)(=O)c4ccccc4)cc23)C1`, the inhibition was 63.5% (active). For `O=S(=O)(NCCc1csc(-c2ccccc2)n1)c1cccnc1`, the inhibition was 8.42% (inactive). With `Cc1ccc(NC(=O)Nc2cccc(C(F)(F)F)c2)nc1` the inhibition was 11.1% (inactive). With `CCCOc1ccc(C(=O)NCCc2ccccc2)cc1` the inhibition was 9.57% (inactive). In the case of `CC(C)(C)NC(=O)Cn1cnc([N+](=O)[O-])n1`, the inhibition is reported as 50.4% (inactive). For `COc1ccc(Cc2cc(-c3ccc(F)cc3)n[nH]c2=O)cc1`, the inhibition was -6.16% (inactive). In the case of `CC(C)(C)NC(=O)CN1CCC(NC(=O)C23CC4CC(CC(C4)C2)C3)CC1`, the inhibition is reported as 26.6% (inactive). For `Cc1cc(C(=O)CCl)c(C)n1CC1COc2ccccc2O1` (stereo not drawn), the inhibition was 60.4% (active). For `Cc1sc2ncnc(N3CCC(C(=O)Nc4nc5ccc(Cl)cc5s4)CC3)c2c1C`, the inhibition was 27% (inactive). With `O=C(O)C1C2C=CC(C2)C1C(=O)NCc1ccccc1` (stereo not drawn) the inhibition was -11.6% (inactive). For `COc1ccc(NC(=O)CCS(=O)(=O)c2cc3c(cc2Cl)NC(=O)CO3)cc1OC`, the inhibition was 1.37% (inactive). For `CCC(=C/c1sc2ccc3ccccc3c2[n+]1C)/C=C1\Sc2ccc3ccccc3c2N1C`, the inhibition was 65.5% (active). For `CN1CCC(=NNC(=O)c2ccc(N(Cc3ccc(Cl)cc3)S(C)(=O)=O)cc2)CC1`, the inhibition was 8.52% (inactive). With `Cc1cccc(C(=O)OC(C)CN2CCN(C)CC2)c1` (stereo not drawn) the inhibition was 56.8% (active). In the case of `COc1ccc(NC(=O)c2cc(-c3ccc(C)o3)nc3ccccc23)cc1`, the inhibition is reported as 14.8% (inactive). For `O=C(CC1SC(N2CCCC2)=NC1=O)Nc1ccc(C(=O)NCCc2ccc(F)cc2)cc1` (stereo not drawn), the inhibition was -6.73% (inactive). For `O=S(=O)(ON(c1ccccc1)S(=O)(=O)c1ccccc1)c1ccccc1`, the inhibition was -3.86% (inactive). In the case of `OCCCNc1nc(-c2ccccc2)c2cc(Cl)ccc2n1`, the inhibition is reported as 18.3% (inactive). With `O=C(CSc1ccccn1)N1CCN(S(=O)(=O)c2ccc(Cl)cc2)CC1` the inhibition was -3.29% (inactive). With `CCCCN(CCCC)CCCNC(=O)CN1C(=O)COc2ccc(S(=O)(=O)N3CCC(C)CC3)cc21` the inhibition was 10.4% (inactive). In the case of `Cc1cccc(Nc2nc(-c3ccccc3)cs2)n1`, the inhibition is reported as 18.7% (inactive). For `CCC(C)N(C(=O)Cn1nc(C)c([N+](=O)[O-])c1C)C1CCS(=O)(=O)C1` (stereo not drawn), the inhibition was -2.7% (inactive). With `CCCCCCCCCCOC(=O)Cn1c(COc2cccc(OC)c2)[n+](C)c2ccccc21` the inhibition was 65.1% (active). With `CC(Oc1ccccc1[N+](=O)[O-])C(=O)N/N=C/c1ccoc1` (stereo not drawn) the inhibition was -8.31% (inactive). For `O=C(/C=C/c1ccc(OCc2c(F)cccc2Cl)cc1)N1CCOCC1`, the inhibition was 16.6% (inactive). For `O=c1[nH]c(CN2CCOCC2)nc2cc(Cl)ccc12`, the inhibition was -13.1% (inactive). For `NC(=O)c1c(NC(=O)c2ccccc2)sc2c1CCCC2`, the inhibition was 12.5% (inactive). For `COc1ccc(C)cc1Nc1n[n+](-c2ccccc2)c(-c2cccc(Cl)c2Cl)s1`, the inhibition was 61.2% (active). With `CC(C)c1ccccc1OCC(O)CN(CC(O)COc1cccc2ccccc12)C(C)C` (stereo not drawn) the inhibition was 57.2% (active). For `COc1ccc(C(=O)N(CCN2CCOCC2)CC(=O)NC2CCCC2)cc1OC`, the inhibition was -3.29% (inactive). In the case of `O=C(NCC(c1ccco1)N1CCc2ccccc21)c1cccc(F)c1` (stereo not drawn), the inhibition is reported as -6.59% (inactive). With `O=C(N1CCCC1)C12CC3CC(C1)CC(C(=O)N1CCCC1)(C3)C2` the inhibition was -14.8% (inactive). With `NC(=O)C1(N2CCCCC2)CCN(C2CC(=O)N(Cc3ccc(N4CCCC4=O)cc3)C2=O)CC1` (stereo not drawn) the inhibition was 7.91% (inactive). In the case of `CCCCn1c(N)c(N(CCOC)C(=O)c2cccc(S(=O)(=O)N3CCCCC3)c2)c(=O)[nH]c1=O`, the inhibition is reported as -8.61% (inactive). With `FC(F)Oc1ccccc1NC(=S)Nc1cccc(Cl)c1Cl` the inhibition was 0.408% (inactive). In the case of `CC(=O)Nc1ccc(Nc2c3ccccc3nc3ccccc23)cc1`, the inhibition is reported as 59.7% (active). For `COc1cccc(CNC(=O)CCC2CCCN(Cc3ccc(OC(F)F)cc3)C2)c1` (stereo not drawn), the inhibition was 49.4% (inactive). In the case of `CN1CCN(/N=C/c2ccc(-c3ccc([N+](=O)[O-])cc3)o2)CC1`, the inhibition is reported as 59.9% (active). With `O=C(COC(=O)c1ccccc1Br)Nc1nnc(-c2ccccc2)o1` the inhibition was 1.76% (inactive). In the case of `Cc1ccc(C)c(N2CCN(C(=O)CCCCCn3c(=S)[nH]c4ccc(N5CCOCC5)cc4c3=O)CC2)c1`, the inhibition is reported as 56.8% (active). In the case of `Cc1ccc2nc(N(CCN(C)C)C(=O)C3=COCCO3)sc2c1`, the inhibition is reported as 53% (inactive). For `N/C(=N\OC(=O)COc1ccc([N+](=O)[O-])cc1)c1ccc(Br)cc1`, the inhibition was -1.86% (inactive). In the case of `Cc1ccc(-n2nc3ccc(NC(=O)/C=C/c4ccco4)cc3n2)cc1C`, the inhibition is reported as -97.4% (inactive). In the case of `CCCCN(C)CCCNC(=O)c1cc(-c2cccs2)nc2ccccc12`, the inhibition is reported as 63.8% (active). For `COc1ccc(NC(=O)CN(C)C(=O)c2ccc(NC3CC3)c([N+](=O)[O-])c2)cc1`, the inhibition was -6.67% (inactive). With `CC(OC(=O)C1CC(=O)N(Cc2ccccc2)C1)C(=O)Nc1ccccc1[N+](=O)[O-]` (stereo not drawn) the inhibition was -2.86% (inactive). In the case of `CCCN(CC(=O)Nc1ccccc1OC)C(=O)CCC(=O)c1ccc(F)cc1`, the inhibition is reported as 0.665% (inactive). For `CC(=O)NCCC(=O)Nc1cc(S(=O)(=O)N2CCOCC2)ccc1N1CCOCC1`, the inhibition was -12% (inactive). For `Cc1ccccc1Nc1nc(-c2cccnc2)cs1`, the inhibition was 20.2% (inactive). With `O=C(COC(=O)c1c2c(nc3ccccc13)CCCC2)c1ccc(Br)s1` the inhibition was -9.74% (inactive). In the case of `O=C(CCC(=O)c1cccs1)Nc1nc2ccccc2s1`, the inhibition is reported as -3.43% (inactive). For `CC1CCCCN1S(=O)(=O)c1ccc(C(=O)Nc2nnc(-c3cccs3)o2)cc1` (stereo not drawn), the inhibition was 43.1% (inactive). For `Cc1ccccc1C(=O)NNC(=O)CN1C(=O)c2ccccc2C1=O`, the inhibition was -15.4% (inactive). With `Cc1sc(NC(=O)C2=COCCO2)c(C#N)c1C` the inhibition was 6.24% (inactive). With `CCCCn1c(N)c(N(CCOC)C(=O)c2cccc(S(=O)(=O)N(C)c3ccccc3)c2)c(=O)[nH]c1=O` the inhibition was 2.71% (inactive). With `O=C(CSc1ccc(-c2ccc(Br)cc2)nn1)NCC1CCCO1` (stereo not drawn) the inhibition was -13.2% (inactive). For `Cc1ccc(NC(=O)CSCC(=O)Nc2sccc2C#N)cc1`, the inhibition was -1.58% (inactive). With `Cc1cccc(NC(=O)c2ccc([N+](=O)[O-])o2)c1` the inhibition was 41.2% (inactive). With `CC(=O)c1cccc(CN2CCC(CO)(Cc3ccccc3)CC2)c1` the inhibition was 11.2% (inactive). For `CCC(C)(C)n1nnnc1C(c1ccccc1OC)N1CCSCC1` (stereo not drawn), the inhibition was -14.5% (inactive). For `CCCCN(C(=O)c1ccc(S(=O)(=O)N2CCOCC2)cc1)C1CCS(=O)(=O)C1` (stereo not drawn), the inhibition was -3.57% (inactive).
